Assay results from ChEMBL document CHEMBL4265907, “Design, synthesis and pharmacological evaluation of N4,N6-disubstituted pyrimidine-4,6-diamine derivatives as potent EGFR inhibitors in non-small cell lung cancer” (Eur J Med Chem, 2018).
Calls of active or inactive are those of the source. No cut-off for these calls is given here.

What was measured:
Mus musculus [1] = experiment: Toxicity in BALB/C nude mouse xenografted with human PC9 cells at 15 to 30 mg/kg, ip qd administered for 19 days measured for 23 days; assay type: organism-based; conditions: in vivo, 552 h
Procedure, shortened: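 Six-week-old BALB/C-nu mice were injected subcutaneously in the right flank with about 2×10^6 PC-9 cells. At a tumour size of ~0.2-0.4 cm³ they were randomised, 5 mice/group. Drug was given in DMSO:Span-80:ddH₂O 2:1:50, ip, daily at 15 or 30 mg/kg for 19 days; vehicle group included. Tumour volume = (W²×L)/2.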

Mus musculus [2] = experiment: In vivo inhibition of AKT phosphorylation in tumor of BALB/C nude mouse xenografted with human PC9 cells at 15 to 30 mg/kg, ip qd administered for 19 days by immunohistochemical analysis; assay type: functional, organism-based
A-431 = experiment: Induction of apoptosis in human A431 cells assessed as viable cells at 1000 nM after 48 hrs by Annexin V-FITC/PI staining based flow cytometry (reference value: 90.3%); assay type: functional; conditions: A-431, 48 h, read-out: Activity
HCC827 = experiment: Induction of apoptosis in human HCC827 cells assessed as viable cells at 1000 nM after 48 hrs by Annexin V-FITC/PI staining based flow cytometry (reference value: 94.6%); assay type: functional; conditions: HCC827, 48 h, read-out: Activity

In the case of `COc1cccc(Nc2cc(Nc3cc(OC)ccc3OC)ncn2)c1`, the Activity (Mus musculus [1]) is reported as “Non-Toxic”, the inhibition (Mus musculus [2]) is reported as “Active” and the viability at 1 µM (A-431) is reported as 65.3%. It also gave a viability at 1 µM (HCC827) of 53.4%.
